Reference: ChEMBL document CHEMBL5523707, “Novel Inhibitory Site Revealed by XAP044 Mode of Action on the Metabotropic Glutamate 7 Receptor Venus Flytrap Domain” (J Med Chem, 2024)
One block for each compound: values may come before it. Active and inactive are the calls of the source. No cut-off for these calls is given here.

Columns and labels:
[1] = target: Metabotropic glutamate receptor 7 (Rattus norvegicus) (UniProt P35400); assay: Antagonist activity against LSP4-202-induced rat mGlu7 activation transfected in HEK293 cells co-transfected with chimeric Gqi9 assessed as decrease in LSP4-202 potency by measuring LSP4-202 maximum efficacy at 30 to 100 uM incubated for 24 hrs by IP-one HTRF assay relative to control; type: functional, cell-based; conditions: filed as antagonist, dose 30-100 µM
Sequence of Metabotropic glutamate receptor 7 (Rattus norvegicus) (P35400 whole entry): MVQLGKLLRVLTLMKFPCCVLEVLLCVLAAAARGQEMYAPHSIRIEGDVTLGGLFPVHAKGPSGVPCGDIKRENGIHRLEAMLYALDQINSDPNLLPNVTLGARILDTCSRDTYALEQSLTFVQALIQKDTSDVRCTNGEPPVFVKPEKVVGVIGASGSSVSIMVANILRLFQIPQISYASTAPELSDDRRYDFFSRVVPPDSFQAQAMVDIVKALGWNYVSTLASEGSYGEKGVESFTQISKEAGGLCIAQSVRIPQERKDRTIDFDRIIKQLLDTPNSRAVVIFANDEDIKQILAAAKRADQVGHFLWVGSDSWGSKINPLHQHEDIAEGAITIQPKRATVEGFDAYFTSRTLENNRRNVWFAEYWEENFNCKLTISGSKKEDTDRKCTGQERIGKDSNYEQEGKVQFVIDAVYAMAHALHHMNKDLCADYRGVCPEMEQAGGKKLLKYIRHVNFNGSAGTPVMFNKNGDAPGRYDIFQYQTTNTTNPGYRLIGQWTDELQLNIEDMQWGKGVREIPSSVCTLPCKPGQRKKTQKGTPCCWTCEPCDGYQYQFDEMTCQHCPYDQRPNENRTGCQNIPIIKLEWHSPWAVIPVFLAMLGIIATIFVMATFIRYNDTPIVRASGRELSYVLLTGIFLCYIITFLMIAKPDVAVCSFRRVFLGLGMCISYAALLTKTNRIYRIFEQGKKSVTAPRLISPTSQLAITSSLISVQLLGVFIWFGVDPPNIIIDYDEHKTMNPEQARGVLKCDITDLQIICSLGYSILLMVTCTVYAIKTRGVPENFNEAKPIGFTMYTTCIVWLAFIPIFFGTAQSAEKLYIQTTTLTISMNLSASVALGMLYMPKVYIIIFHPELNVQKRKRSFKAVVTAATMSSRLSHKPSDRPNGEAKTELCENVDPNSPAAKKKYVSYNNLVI
Method in brief: (§1)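 IP-One HTRF IP1 read-out in HEK293 transiently expressing rat mGlu7 plus chimeric Gqα9, 24 h after electroporation. LSP4-2022 concentration-response was tested with derivatives at 30 or 100 µM. Gives pEC50, pEC50/pEC50 control ratio, and max as % of LSP4-2022 maximal effect over basal. Triplicates, n independent experiments; paired t-test.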

[2] = species on record: Rattus norvegicus; assay: Ratio of pEC50 for antagonist activity against LSP4-202-induced rat mGlu7 activation transfected in HEK293 cells co-transfected with chimeric Gqi9 assessed as decrease in LSP4-202 potency to pEC50 for LSP4-202-induced rat mGlu7 activation transfected in HEK293 cells co-transfected with chimeric Gqi9; type: cell-based; method in brief: as §1
[3] = target: Metabotropic glutamate receptor 7 (Rattus norvegicus) (UniProt P35400); assay: Antagonist activity against LSP4-202-induced rat mGlu7 activation transfected in HEK293 cells co-transfected with chimeric Gqi9 assessed as decrease in LSP4-202 potency by measuring LSP4-202 pEC50 incubated for 24 hrs by IP-one HTRF assay; type: functional, cell-based; method in brief: as §1
[4] = target: Metabotropic glutamate receptor 7 (Rattus norvegicus, UniProt P35400); assay: Antagonist activity against rat mGlu7 activation transfected in HEK293 cells co-transfected with chimeric Gqi9 incubated for 24 hrs in presence of LSP4-2022 by IP-one HTRF assay; type: functional, cell-based
Sequence of Metabotropic glutamate receptor 7 (P35400 whole entry): as above
Method in brief: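 Inhibition curves were run with increasing inhibitor concentrations against IP1 production by 30 µM LSP4-2022. Rat mGlu7 was co-expressed with Gqα9 in HEK293 and assayed 24 h post-transfection with IP-One HTRF. IC50/pIC50 are means ± sem of independent experiments in triplicates. pIC50 compared to reference by unpaired t-test.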

[5] = Antagonist activity against LSP4-202-induced rat mGlu7 […] mutant assessed as decrease in LSP4-202 potency by measuring LSP4-202 pEC50 at 100 uM
[6] = target: Metabotropic glutamate receptor 7 (Rattus norvegicus) (UniProt P35400); assay: Competitive antagonist activity against rat mGlu7 receptor assessed as decrease in LSP4-202 effect at 0.3 to 30 uM by Schild plot analysis; conditions: filed as antagonist, dose 0.3-30 µM
Method in brief: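 Schild analysis used the shift of LSP4-2022 concentration-response curves in IP-One IP1 assays. Cells were HEK293 co-transfected with rat mGlu7 and Gqα9. Data are means ± sem of 3 to 11 experiments run in triplicates.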

[7] = Antagonist activity against LSP4-202-induced rat mGlu7 […] mutant assessed as decrease in LSP4-202 potency by measuring LSP4-202 pEC50 at 10 uM
[8] = species on record: Rattus norvegicus; assay: Ratio of pEC50 for antagonist activity against LSP4-202 induced wild type rat mGlu7 assessed as decrease in LSP4-202 potency by measuring LSP4-202 pEC50 at 3 uM to pEC50 for LSP4-202-induced wild type rat mGlu7
[9] = Antagonist activity against LSP4-202-induced rat mGlu7 […] mutant assessed as decrease in LSP4-202 potency by measuring LSP4-202 pEC50 at 3 uM
[10] = species on record: Rattus norvegicus; assay: Ratio of pEC50 for antagonist activity against LSP4-202 induced rat mGlu7 S229A mutant assessed as decrease in LSP4-202 potency by measuring LSP4-202 pEC50 at 3 uM to pEC50 for LSP4-202-induced rat mGlu7 S229A mutant
[11] = species on record: Rattus norvegicus; assay: Ratio of pEC50 for antagonist activity against LSP4-202 induced wild type rat mGlu7 assessed as decrease in LSP4-202 potency by measuring LSP4-202 pEC50 at 10 uM to pEC50 for LSP4-202-induced wild type rat mGlu7
[12] = species on record: Rattus norvegicus; assay: Ratio of pEC50 for antagonist activity against LSP4-202 induced rat mGlu7 S229A mutant assessed as decrease in LSP4-202 potency by measuring LSP4-202 pEC50 at 10 uM to pEC50 for LSP4-202-induced rat mGlu7 S229A mutant
[13] = species on record: Rattus norvegicus; assay: Ratio of pEC50 for antagonist activity against LSP4-202 induced rat mGlu7 S229A mutant assessed as decrease in LSP4-202 potency by measuring LSP4-202 pEC50 at 100 uM to pEC50 for LSP4-202-induced rat mGlu7 S229A mutant
[14] = species on record: Rattus norvegicus; assay: Ratio of pEC50 for antagonist activity against LSP4-202 induced wild type rat mGlu7 assessed as decrease in LSP4-202 potency by measuring LSP4-202 pEC50 at 30 uM to pEC50 for LSP4-202-induced wild type rat mGlu7
[15] = Antagonist activity against LSP4-202-induced rat mGlu7 […] mutant assessed as decrease in LSP4-202 potency by measuring LSP4-202 pEC50 at 30 uM
[16] = species on record: Rattus norvegicus; assay: Ratio of pEC50 for antagonist activity against LSP4-202 induced rat mGlu7 S229A mutant assessed as decrease in LSP4-202 potency by measuring LSP4-202 pEC50 at 30 uM to pEC50 for LSP4-202-induced rat mGlu7 S229A mutant

- Emax [1]: 96%
SMILES: COc1ccc(OCC(=O)c2ccc(O)cc2)cc1OC
- Ratio [2]: 0.99

- Emax [1]: 95.9%
SMILES: COc1ccc(C(=O)COc2ccc(I)c(C)c2)cc1
- Ratio [2]: 0.97

- Emax [1]: 106%
SMILES: O=Cc1ccc(OCC(=O)c2ccc(O)cc2)cc1F
- Ratio [2]: 1

- Emax [1]: 98.5%
SMILES: O=C(COc1ccc([N+](=O)[O-])cc1)c1ccc(O)cc1
- Ratio [2]: 0.87

- inhibition [3]: inactive
SMILES: COc1ccc2c(c1)oc1c(=O)c3ccccc3oc12

- inhibition [3]: inactive
SMILES: O=c1c2ccccc2oc2c1oc1ccc(Br)cc12

- Emax [1]: 98.6%
SMILES: O=C(O)c1ccc(OCC(=O)c2ccc(O)cc2)cc1
- Ratio [2]: 1.07

- Emax [1]: 87.3%
- IC50 ([4]; read-out: IC50): 2.6 µM
- IC50 ([4]; read-out: pIC50 (converted)): 2.24 µM
SMILES: O=C(COc1ccc(Br)cc1F)c1ccc(O)cc1
- Ratio [2]: 0.76

- Emax [1]: 97.5%
SMILES: Cc1cc(OCC(=O)c2ccc(O)cc2)ccc1I
- Ratio [2]: 0.96

- Emax [1]: 96.8%
SMILES: O=C(COc1cccc(O)c1)c1ccc(O)cc1
- Ratio [2]: 1.03

- Emax [1]: 99.2%
SMILES: O=C(COc1ccc(Br)cc1)c1ccc(O)cc1
- Ratio [2]: 0.81

- inhibition [3]: inactive
SMILES: O=c1c2ccc(F)cc2oc2c1oc1ccc(I)cc12

- EC50 [5]: 60.7 µM
- pEC50 [5]: 4.25
- Activity [6]: Active
- EC50 [7]: 9.91 µM
- pEC50 [7]: 5
- Ratio [8]: 0.82
- EC50 [9]: 6.88 µM
- pEC50 [9]: 5.16
- IC50 ([4]; read-out: IC50): 0.95 µM
- IC50 ([4]; read-out: pIC50 (converted)): 0.851 µM
- Ratio [10]: 1
- Ratio [11]: 0.72
- Ratio [12]: 0.97
- Ratio [13]: 0.82
- Ratio [14]: 0.59
- EC50 [15]: 21.7 µM
- pEC50 [15]: 4.68
- Ratio [16]: 0.91
SMILES: O=C(COc1ccc(Br)cc1F)c1ccc(O)c(F)c1
- Ratio [2]: < 0.6

- Emax [1]: 93.3%
SMILES: O=C(COc1ccc(Br)cc1Cl)c1ccc(O)cc1
- Ratio [2]: 0.95

- Emax [1]: 88.1%
SMILES: O=C(COc1ccc(O)cc1)c1ccc(O)cc1
- Ratio [2]: 1.06

- Emax [1]: 101%
SMILES: O=C(COc1ccc(C(F)(F)F)cc1)c1ccc(O)cc1
- Ratio [2]: 0.91

- EC50 [5]: 27 µM
- pEC50 [5]: 4.6
- Activity [6]: Active
- EC50 [7]: 38.2 µM
- pEC50 [7]: 4.42
- Emax [1]: 90.3%
- Ratio [8]: 0.91
- IC50 ([4]; read-out: IC50): 3.44 µM
- IC50 ([4]; read-out: pIC50 (converted)): 3.31 µM
- Ratio [11]: 0.85
- Ratio [12]: 0.91
- Ratio [13]: 0.95
- Ratio [14]: 0.79
- EC50 [15]: 35.7 µM
- pEC50 [15]: 4.53
- Ratio [16]: 0.93
SMILES: O=C(COc1ccc(Br)cc1F)c1ccc(O)c(O)c1
- Ratio [2]: 0.76

- Emax [1]: 96.6%
SMILES: COc1ccc(C(=O)COc2ccc(C(F)(F)F)cc2)cc1
- Ratio [2]: 0.97

- Emax [1]: 92.6%
SMILES: N#Cc1ccc(OCC(=O)c2ccc(O)cc2)cc1
- Ratio [2]: 0.89

- Emax [1]: 98.3%
SMILES: Cc1cc(I)ccc1OCC(=O)c1ccc(O)cc1
- Ratio [2]: 0.97

- Activity [6]: Active
- IC50 ([4]; read-out: IC50): 1.25 µM
- IC50 ([4]; read-out: pIC50 (converted)): 1.15 µM
SMILES: O=C(COc1ccc(Br)cc1F)c1cc(F)c(O)c(F)c1
- Ratio [2]: < 0.6

- Emax [1]: 97.6%
SMILES: COc1ccc(OCC(=O)c2ccc(O)cc2)cc1
- Ratio [2]: 0.96

- Emax [1]: 85.2%
SMILES: COc1ccc(C(=O)COc2ccc([N+](=O)[O-])cc2)cc1
- Ratio [2]: 0.95
